Reference: ChEMBL document CHEMBL2163245 (J Med Chem, 2012)

Target: T1, Potassium voltage-gated channel subfamily KQT member 2 (Homo sapiens, UniProt O43526)
Test: Agonist activity at KCNQ2 expressed in CHO cells incubated for 3 mins by automated patch clamp assay
Type: functional, cell-based
Outline: (§1)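 Ionworks Quattro population patch clamp on CHO cells stably expressing KCNQ2, 7,000 cells/well in extracellular solution (mM: 137 NaCl, 4 KCl, 1 MgCl2, 1.8 CaCl2, 10 HEPES, 10 glucose, pH 7.4), amphotericin B (50 μg/ml) perforation. Held -90 mV, 2,000 ms step to -10 mV; steady-state current at pulse end before and 3 min after compound; % change versus pre-compound current. Cells >100 pA and seal >30 MΩ only.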

T1 sequence (O43526 whole entry): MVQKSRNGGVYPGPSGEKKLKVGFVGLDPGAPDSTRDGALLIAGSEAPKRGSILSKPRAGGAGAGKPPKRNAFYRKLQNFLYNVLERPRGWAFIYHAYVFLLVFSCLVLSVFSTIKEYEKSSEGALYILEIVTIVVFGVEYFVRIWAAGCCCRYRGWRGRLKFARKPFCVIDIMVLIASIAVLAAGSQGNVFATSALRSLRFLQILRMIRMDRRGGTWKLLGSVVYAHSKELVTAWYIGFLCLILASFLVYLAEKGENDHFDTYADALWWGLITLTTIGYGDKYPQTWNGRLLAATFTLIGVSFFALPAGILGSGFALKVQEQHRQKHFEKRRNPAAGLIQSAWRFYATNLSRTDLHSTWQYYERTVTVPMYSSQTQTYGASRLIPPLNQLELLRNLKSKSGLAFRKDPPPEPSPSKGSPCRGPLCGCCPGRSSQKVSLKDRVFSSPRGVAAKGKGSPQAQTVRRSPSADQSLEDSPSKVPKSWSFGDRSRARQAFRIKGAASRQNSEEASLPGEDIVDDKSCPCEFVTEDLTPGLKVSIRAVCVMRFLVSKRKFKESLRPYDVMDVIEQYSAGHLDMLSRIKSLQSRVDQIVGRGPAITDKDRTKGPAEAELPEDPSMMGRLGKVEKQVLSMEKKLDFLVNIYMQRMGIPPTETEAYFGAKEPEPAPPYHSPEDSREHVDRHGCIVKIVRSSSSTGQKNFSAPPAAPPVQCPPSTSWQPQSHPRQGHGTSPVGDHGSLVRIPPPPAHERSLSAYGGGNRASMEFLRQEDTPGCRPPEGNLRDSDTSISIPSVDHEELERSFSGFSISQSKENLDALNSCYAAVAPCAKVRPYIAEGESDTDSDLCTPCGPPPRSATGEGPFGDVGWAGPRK

Structure (SMILES)	EC50
CCC(C(=O)Nc1ccccc1-n1c(C)ccc1C)c1ccccc1 (racemic)	> 30 µM
O=C(Nc1ccccc1N1CCCC1)C(F)c1ccccc1 (configuration not stated)	0.99 µM
CN(C(=O)Cc1ccccc1)c1ccccc1N1CCCC1	> 30 µM
CN(Cc1ccccc1)c1ccccc1NC(=O)Cc1cccc(Cl)c1	> 30 µM

Continued, values first:

EC50	Structure (SMILES)
7.09 µM	O=C(Cc1cccc(Cl)c1)Nc1ccccc1N1CCCCC1
12.3 µM	O=C(Cc1cccc(Cl)c1)Nc1ccccc1-n1cccc1
0.95 µM	O=C(Cc1ccccc1Cl)Nc1ccccc1N1CCCC1
1.75 µM	COc1ccc(CC(=O)Nc2ccccc2N2CCCC2)cc1
0.17 µM	O=C(Cc1cccc(Cl)c1)Nc1ccccc1N1CCCC1
> 30 µM	O=C(Cc1cccc(Cl)c1)Nc1ccccc1N1CCOCC1
2.35 µM	COc1cccc(CC(=O)Nc2ccccc2N2CCCC2)c1
1.73 µM	O=C(Cc1ccc(F)c(F)c1)Nc1ccccc1N1CCCC1
0.7 µM	O=C(Cc1ccc(F)cc1)Nc1ccccc1N1CCCC1
> 30 µM	CCN(C)c1ccccc1NC(=O)Cc1cccc(Cl)c1
1.07 µM	O=C(Cc1ccc(Cl)c(Cl)c1)Nc1ccccc1N1CCCC1
0.8 µM	O=C(Cc1ccc(Cl)cc1)Nc1ccccc1N1CCCC1
0.49 µM	O=C(Cc1cccc(F)c1)Nc1ccccc1N1CCCC1
8.66 µM	O=C(Cc1cccc(Cl)c1)Nc1ccc(N2CCCC2)cc1
0.35 µM	O=C(Cc1cccc(C(F)(F)F)c1)Nc1ccccc1N1CCCC1
27.4 µM	CN(C)c1ccccc1NC(=O)Cc1cccc(Cl)c1
0.743 µM	O=C(Cc1ccccc1)Nc1ccccc1N1CCCC1
1.02 µM	O=C(Cc1cccc(Cl)c1)Nc1cccc(N2CCCC2)c1
> 30 µM	O=C(Cc1cccc(Cl)c1)Nc1ccccc1N1CCCCCC1
1.32 µM	Cc1cccc(CC(=O)Nc2ccccc2N2CCCC2)c1

Target: T1, Potassium voltage-gated channel subfamily KQT member 2
Test: Agonist activity at KCNQ2 expressed in CHO cells at 30 uM incubated for 3 mins by automated patch clamp assay
Type: functional, cell-based
Outline: as §1

inhibition	Structure (SMILES)
26.6%	O=C(Cc1ccccc1F)Nc1ccccc1N1CCCC1

Test system: not listed separately
Test: Selectivity ratio of IC50 for KCNQ1 to KCNQ2

Structure (SMILES)	Ratio IC50
C[C@H](C(=O)Nc1ccccc1N1CCCC1)c1ccccc1	> 40
CC[C@H](C(=O)Nc1ccccc1N1CCCCC1)c1ccccc1	> 40
CCC(C(=O)Nc1ccccc1N1CCCC1)c1ccccc1F (racemic)	> 40
CCC(C(=O)Nc1ccccc1N1CCCC1)c1ccc(F)cc1 (racemic)	> 40

Next, values leading:

Ratio IC50	Structure (SMILES)
> 40	CCC(C(=O)Nc1ccccc1N1CCCC1)c1cccc(Cl)c1 (racemic)
> 40	CCC(C(=O)Nc1ccccc1N1CCCC1)c1cccc(C(F)(F)F)c1 (racemic)
> 40	CCC(C(=O)Nc1ccccc1N1CCCC1)c1cccc(C)c1 (racemic)
> 40	CCC(C(=O)Nc1ccccc1N1CCCC1)c1cccc(F)c1 (racemic)
> 40	CCC(C(=O)Nc1ccccc1N1CCCC1)c1ccc(Cl)cc1 (racemic)
> 40	CCC(C(=O)Nc1ccccc1N1CCCC1)c1cccc(OC)c1 (racemic)

Target: T1, Potassium voltage-gated channel subfamily KQT member 2
Test: Antagonist activity at KCNQ2 expressed in CHO cells incubated for 3 mins by automated patch clamp assay
Type: functional, cell-based

Structure (SMILES)	IC50
CCC(C(=O)Nc1ccccc1N1CCCC1)c1ccc(OC)cc1 (racemic)	0.38 µM
CCC(C(=O)N(C)c1ccccc1N1CCCC1)c1ccccc1 (racemic)	> 30 µM
O=C(Nc1ccccc1N1CCCC1)C1CCOc2ccccc21 (racemic)	> 30 µM
CC(C)(C(=O)Nc1ccccc1N1CCCC1)c1ccccc1	> 30 µM
CC(C(=O)Nc1ccccc1N1CCCC1)c1ccccc1 (racemic)	0.26 µM
CCC(C(=O)Nc1ccccc1N1C(=O)CCC1=O)c1ccccc1 (racemic)	> 30 µM
CCC(C(=O)Nc1ccccc1N1CCCCCC1)c1ccccc1 (racemic)	> 30 µM
CCC(C(=O)Nc1ccccc1N1CCOCC1)c1ccccc1 (racemic)	12.7 µM
CCC(C(=O)Nc1ccccc1-n1cccc1)c1ccccc1 (racemic)	5.27 µM
CCC(C(=O)Nc1ccccc1N1CCCC1)c1ccccc1 (racemic)	0.163 µM
CCC(C(=O)Nc1ccccc1N1CCCC1)c1ccc(OC)c(OC)c1 (racemic)	20.2 µM
CCC(C(=O)Nc1ccccc1N1CCCC1)c1ccccc1F (racemic)	0.44 µM
CCC(C(=O)Nc1ccccc1N1CCCC1)c1ccc(F)cc1 (racemic)	0.13 µM
CCC(C(=O)Nc1ccccc1-n1ccnc1)c1ccccc1 (racemic)	> 30 µM
CCC(C(=O)Nc1ccccc1N(C)CC)c1ccccc1 (racemic)	> 30 µM
O=C(Nc1ccccc1N1CCCC1)C1(c2ccccc2)CC1	> 30 µM
CC(C)CC(C(=O)Nc1ccccc1N1CCCC1)c1ccccc1 (racemic)	2.22 µM
CCCC(C(=O)Nc1ccccc1N1CCCC1)c1ccccc1 (racemic)	0.32 µM
CCC(C(=O)Nc1ccccc1Cl)c1ccccc1 (racemic)	15 µM
O=C(Nc1ccccc1N1CCCC1)C(c1ccccc1)C1CC1 (racemic)	3.5 µM

Continued, values first:

IC50	Structure (SMILES)
> 30 µM	CCC(C(=O)Nc1cccc(N2CCCC2)c1)c1ccccc1 (racemic)
0.24 µM	CCC(C(=O)Nc1ccccc1N1CCCC1)c1cccc(Cl)c1 (racemic)
0.47 µM	CCC(C(=O)Nc1ccccc1N1CCCC1)c1ccc(Cl)c(Cl)c1 (racemic)
0.21 µM	CCC(C(=O)Nc1ccc(N2CCCC2)cc1)c1ccccc1 (configuration not stated)
0.39 µM	CCC(C(=O)Nc1ccccc1N1CCCC1)c1cccc(C(F)(F)F)c1 (racemic)
0.33 µM	CCC(C(=O)Nc1ccccc1N1CCCC1)c1cccc(C)c1 (racemic)
0.36 µM	CCC(C(=O)Nc1ccccc1N1CCCC1)c1cccc(F)c1 (racemic)
0.33 µM	O=C(Nc1ccccc1N1CCCC1)C1CCc2ccccc21 (racemic)
0.28 µM	CCC(C(=O)Nc1ccccc1N1CCCC1)c1ccc(Cl)cc1 (racemic)
0.17 µM	CCC(C(=O)Nc1ccccc1N1CCCC1)c1ccc(F)c(F)c1 (racemic)
0.12 µM	CCC(C(=O)Nc1ccccc1N1CCCC1)c1cccc(OC)c1 (racemic)
3.31 µM	CCC(C(=O)Nc1ccccc1N1CCCC1)c1ccccc1Cl (racemic)
